Results reported in ChEMBL document CHEMBL1123193, “The lysine pathway as a target for a new genera of synthetic antibacterial antibiotics?” (1986).
≈ marks a conversion by molar mass, not a printed value.

Experiments:
[1] = tested on: Escherichia coli; assay: Compound is evaluated for the inhibition of bacterial growth (Escherichia coli ATCC 9637) in the liquid medium at 5 mmol of amino acid; type: functional
Method in brief: (§1)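 Davis and Mingioli liquid medium, 4.8 mL, inoculated with 0.2 mL of an 18-h liquid culture of the test organism, with 0.1 mL of compound solution added. Growth followed by absorbance at 660 nm. Percent inhibition calculated after 6 h at 37 °C.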

[2] = tested on: Escherichia coli; assay: Compound is evaluated for the inhibition of bacterial growth (Escherichia coli ATCC 9637) in the liquid medium at 1 mmol of amino acid; type: functional; method in brief: as §1
[3] = tested on: Escherichia coli; assay: Percent of inhibition of diaminopimelic acid decarboxylase at 2 mmol of amino acids, 1.05 mmol/L of labeled meso-DAP, and 32 umol/L of PLP
Method in brief: (§2)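 Enzyme was meso-DAP decarboxylase isolated and purified from E. coli ATCC 9637. Inhibition measured as decarboxylation of labeled meso-DAP in the presence of the test amino acid.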

[4] = tested on: Escherichia coli; assay: Compound is evaluated for the inhibition of bacterial growth (Escherichia coli ATCC 9637) in the liquid medium at 2 mmol of amino acid; type: functional; method in brief: as §1
[5] = tested on: Escherichia coli; assay: Percent of inhibition of diaminopimelic acid decarboxylase at 10 mmol of amino acids, 1.05 mmol/L of labeled meso-DAP, and 32 umol/L of PLP; method in brief: as §2
[6] = tested on: Escherichia coli; assay: Percent of inhibition of diaminopimelic acid decarboxylase at 1 mmol of amino acids, 1.05 mmol/L of labeled meso-DAP, and 32 umol/L of PLP; method in brief: as §2
[7] = tested on: Escherichia coli; assay: Percent of inhibition of diaminopimelic acid decarboxylase at 5 mmol of amino acids, 1.05 mmol/L of labeled meso-DAP, and 32 umol/L of PLP; method in brief: as §2
[8] = tested on: Escherichia coli; assay: Minimum inhibitory concentration required for the inhibition of Escherichia coli ATCC 9637; type: functional
Method in brief: (§3)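 Agar dilution on Davis and Mingioli solid medium, supplemented with amino acids where needed. MIC taken as the lowest concentration giving complete growth inhibition, expressed in micrograms.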

[9] = tested on: Escherichia coli; assay: Percent of inhibition of v decarboxylase at 1 mmol of amino acids, 1.05 mmol/L of labeled meso-DAP, and 32 umol/L of PLP; method in brief: as §2
[10] = tested on: Escherichia coli; assay: Percent of inhibition of diaminopimelic acid decarboxylase at 1 mmol of amino acid; method in brief: as §2
[11] = tested on: Escherichia coli; assay: Percent of inhibition of diaminopimelic acid decarboxylase at 5 mmol of amino acid; method in brief: as §2
[12] = tested on: Pseudomonas aeruginosa; assay: Not Plasmodium species; type: functional
[13] = tested on: Escherichia coli; assay: Minimum inhibitory concentration compared to D-cycloserine, against Escherichia coli ATCC 9637; type: functional; method in brief: as §3
[14] = tested on: Enterobacter cloacae; assay: Minimum inhibitory concentration compared to D-cycloserine, against Enterobacter cloacae 60.22
[15] = tested on: Serratia marcescens; assay: Minimum inhibitory concentration compared to D-cycloserine, against Serratia marcescens A 174; type: functional; method in brief: as §3
[16] = tested on: Citrobacter freundii; assay: Minimum inhibitory concentration compared to D-cycloserine, against Citrobacter freundii 55.13; type: functional; method in brief: as §3
[17] = tested on: Providencia rettgeri; assay: Minimum inhibitory concentration compared to D-cycloserine, against Proteus rettgeri 53.100; type: functional; method in brief: as §3
[18] = tested on: Escherichia coli; assay: Minimum inhibitory concentration compared to D-cycloserine, against Escherichia coli UB 1005; type: functional; method in brief: as §3
[19] = Minimum inhibitory concentration compared to D-cycloserine, against Moraxella glucidolytica 52.90; type: functional; method in brief: as §3
[20] = tested on: Pseudomonas aeruginosa; assay: Minimum inhibitory concentration compared to D-cycloserine, against Pseudomonas aeruginosa A22; type: functional; method in brief: as §3
[21] = tested on: Escherichia coli; assay: Minimum inhibitory concentration compared to D-cycloserine, against Escherichia coli DC2; type: functional; method in brief: as §3
[22] = tested on: Klebsiella pneumoniae; assay: Minimum inhibitory concentration compared to D-cycloserine, against Klebsiella pneumoniae 53.153; type: functional; method in brief: as §3
[23] = tested on: Serratia liquefaciens; assay: Minimum inhibitory concentration compared to D-cycloserine, against Serratia liquefaciens 52.56; type: functional; method in brief: as §3
[24] = tested on: Providencia alcalifaciens; assay: Minimum inhibitory concentration compared to D-cycloserine, against providencia alcalifaciens 58.62; type: functional; method in brief: as §3
[25] = tested on: Escherichia coli; assay: Percent of inhibition of diaminopimelic acid decarboxylase at 1 mmol of amino acid, 1.05 mmol/L of labeled meso-DAP, and 32 umol/L of PLP; method in brief: as §2
[26] = tested on: Escherichia coli; assay: Percent of inhibition of diaminopimelic acid decarboxylase at 2 mmol of amino acid, 1.05 mmol/L of labeled meso-DAP, and 32 umol/L of PLP; method in brief: as §2
[27] = tested on: Escherichia coli; assay: Compound is evaluated for the growth of Escherichia coli W7 in the liquid medium at 100 ug/mL.; Absence of growth; type: functional, organism-based
[28] = tested on: Pseudomonas aeruginosa; assay: Minimum inhibitory concentration required for the inhibition of Pseudomonas aeruginosa A22; type: functional; method in brief: as §3
[29] = tested on: Escherichia coli; assay: Percent of inhibition of diaminopimelic acid decarboxylase at 10 mmol of amino acid, 1.05 mmol/L of labeled meso-DAP, and 32 umol/L of PLP; method in brief: as §2
[30] = tested on: Escherichia coli; assay: Percent of inhibition of diaminopimelic acid decarboxylase at 5 mmol of amino acid, 1.05 mmol/L of labeled meso-DAP, and 32 umol/L of PLP; method in brief: as §2
[31] = tested on: Enterobacter cloacae; assay: Minimum inhibitory concentration compared to D-cycloserine, against Enterobacter cloacae 60.22; remark: listed apart in the source
[32] = tested on: Escherichia coli; assay: Percent of inhibition of DAP decarboxylase at 10 mmol of amino acids, 1.05 mmol/L of labeled meso-DAP, and 32 umol/L of PLP; method in brief: as §2
[33] = tested on: Escherichia coli; assay: Compound is evaluated for the growth of Escherichia coli W7 in the presence lysine in liquid medium; Growth is observed; type: functional, organism-based
[34] = Escherichia coli, ATCC 9637, read-out: MIC
[35] = Pseudomonas aeruginosa, read-out: MIC

## C/C(=C/C(N)C(=O)O)CC(N)C(=O)O (stereo unspecified)
[1]
  Inhibition: 55%
[2]
  Inhibition: 0%
[3]
  inhibition: 33%
[4]
  Inhibition: 0%
[5]
  inhibition: 73%
[6]
  inhibition: 17%
[7]
  inhibition: 54%

## CC(N)(CCCC(N)C(=O)O)C(=O)O (stereo unspecified)
[1]
  Inhibition: 90%
[2]
  Inhibition: 38%
[8]
  MIC: 512 µg/mL (≈ 2510 µM)
[3]
  inhibition: 18%
[4]
  Inhibition: 74%
[9]
  inhibition: 8%
[7]
  inhibition: 35%

## NC(/C=C(\Cl)CC(N)C(=O)O)C(=O)O (stereo unspecified)
[10]
  inhibition: 18%
[1]
  Inhibition: 50%
[8]
  MIC: > 128 µg/mL
[11]
  inhibition: 53%

## CC1(C)S[C@@H]2[C@H](NC(=O)[C@H](N)c3ccccc3)C(=O)N2[C@H]1C(=O)O [AMPICILLIN]
[8]; [34]
  MIC: 5 µg/mL (≈ 14.3 µM)
[12]
  MIC: 512 µg/mL (≈ 1470 µM)

## N[C@@H]1CONC1=O [CYCLOSERINE]
[13]
  MIC: 0.5 µg/mL (≈ 4.9 µM)
[14]
  MIC: 2 µg/mL (≈ 19.6 µM)
[8]; [34]
  MIC: 0.25 µg/mL (≈ 2.45 µM)
[15]
  MIC: 128 µg/mL (≈ 1250 µM)
[16]
  MIC: 2 µg/mL (≈ 19.6 µM)
[17]
  MIC: 128 µg/mL (≈ 1250 µM)
[18]
  MIC: 32 µg/mL (≈ 313 µM)
[12]
  MIC: 128 µg/mL (≈ 1250 µM)
[19]
  MIC: 128 µg/mL (≈ 1250 µM)
[20]
  MIC: 64 µg/mL (≈ 627 µM)
[21]
  MIC: 128 µg/mL (≈ 1250 µM)
[22]
  MIC: 8 µg/mL (≈ 78.4 µM)
[23]
  MIC: 8 µg/mL (≈ 78.4 µM)
[24]
  MIC: 8 µg/mL (≈ 78.4 µM)

## C/C(=C\C(N)C(=O)O)CC(N)C(=O)O (stereo unspecified)
[1]
  Inhibition: 50%
[2]
  Inhibition: 0%
[3]
  inhibition: 20%
[4]
  Inhibition: 21%
[7]
  inhibition: 50%

## NC(/C=C/CC(N)C(=O)O)C(=O)O (stereo unspecified)
[1]
  Inhibition: 0%
[25]
  inhibition: 65%
[2]
  Inhibition: 0%
[26]
  inhibition: 77%
[4]
  Inhibition: 0%

## N[C@H](CCC[C@H](N)C(=O)O)C(=O)O
[27]
  Bacterial growth: Absence of growth

## C=C(CC(N)C(=O)O)CC(N)C(=O)O (single isomer, unassigned; (-))
[28]; [35]
  MIC: 4 µg/mL (≈ 19.8 µM)
[8]; Escherichia coli, ATCC 9637
  MIC: 4 µg/mL (≈ 19.8 µM)

## CC(CC(N)C(=O)O)CC(N)C(=O)O (stereo unspecified)
[1]
  Inhibition: 0%
[25]
  inhibition: 12%
[4]
  Inhibition: 0%
[29]
  inhibition: 55%
[30]
  inhibition: 43%

## C=C(CC(N)C(=O)O)CC(N)C(=O)O (stereo in doubt; 4) [listing 1 of 2 here]
[13]
  MIC: 32 µg/mL (≈ 158 µM)
[1]
  Inhibition: 95%
[2]
  Inhibition: 90%
[28]
  MIC: 4 µg/mL (≈ 19.8 µM)
[8]
  MIC: 2 µg/mL (≈ 9.89 µM)
[15]
  MIC: 2 µg/mL (≈ 9.89 µM)
[16]
  MIC: 16 µg/mL (≈ 79.1 µM)
[17]
  MIC: 128 µg/mL (≈ 633 µM)
[18]
  MIC: 2 µg/mL (≈ 9.89 µM)
[4]
  Inhibition: 90%
[19]
  MIC: 16 µg/mL (≈ 79.1 µM)
[20]
  MIC: 16 µg/mL (≈ 79.1 µM)
[21]
  MIC: 32 µg/mL (≈ 158 µM)
[22]
  MIC: 32 µg/mL (≈ 158 µM)
[23]
  MIC: 2 µg/mL (≈ 9.89 µM)
[31]
  MIC: 16 µg/mL (≈ 79.1 µM)
[24]
  MIC: 128 µg/mL (≈ 633 µM)

## NCCCC[C@H](N)C(=O)O
[27]
  Bacterial growth: Absence of growth

## C=C(C[C@@H](N)C(=O)O)C[C@H](N)C(=O)O
[13]
  MIC: 32 µg/mL (≈ 158 µM)
[14]
  MIC: 16 µg/mL (≈ 79.1 µM)
[28]; [35]
  MIC: 4 µg/mL (≈ 19.8 µM)
[8]
  MIC: 2 µg/mL (≈ 9.89 µM)
[15]
  MIC: 4 µg/mL (≈ 19.8 µM)
[16]
  MIC: 32 µg/mL (≈ 158 µM)
[17]
  MIC: 64 µg/mL (≈ 317 µM)
[18]
  MIC: 2 µg/mL (≈ 9.89 µM)
[19]
  MIC: 16 µg/mL (≈ 79.1 µM)
[20]
  MIC: 16 µg/mL (≈ 79.1 µM)
[21]
  MIC: 4 µg/mL (≈ 19.8 µM)
[22]
  MIC: 16 µg/mL (≈ 79.1 µM)
[23]
  MIC: 2 µg/mL (≈ 9.89 µM)
[6]
  inhibition: 8%
[7]
  inhibition: 22%
[32]
  inhibition: 30%
[24]
  MIC: 128 µg/mL (≈ 633 µM)

## C=C(CC(N)C(=O)O)CC(N)C(=O)O (stereo in doubt; (+)-4)
[28]
  MIC: 6 µg/mL (≈ 29.7 µM)
[8]
  MIC: 6 µg/mL (≈ 29.7 µM)

## C[C@@H]1O[C@@H]1P(=O)(O)O [FOSFOMYCIN]
[8]; [34]
  MIC: 16 µg/mL (≈ 116 µM)
[12]
  MIC: 32 µg/mL (≈ 232 µM)

## C=C(C[C@@H](N)C(=O)O)C[C@@H](N)C(=O)O.C=C(C[C@H](N)C(=O)O)C[C@H](N)C(=O)O
[13]
  MIC: 16 µg/mL
[14]
  MIC: 16 µg/mL
[28]; [35]
  MIC: 4 µg/mL
[8]
  MIC: 2 µg/mL
[15]
  MIC: 4 µg/mL
[16]
  MIC: 8 µg/mL
[17]
  MIC: 64 µg/mL
[18]
  MIC: 8 µg/mL
[19]
  MIC: 8 µg/mL
[5]
  inhibition: 20%
[20]
  MIC: 32 µg/mL
[21]
  MIC: 8 µg/mL
[22]
  MIC: 16 µg/mL
[23]
  MIC: 4 µg/mL
[6]
  inhibition: 5%
[7]
  inhibition: 10%
[24]
  MIC: 32 µg/mL

## CC(N)(/C=C/CC(N)C(=O)O)C(=O)O (stereo unspecified)
[1]
  Inhibition: 0%
[25]
  inhibition: 0%
[26]
  inhibition: 0%
[4]
  Inhibition: 0%

## C=C(CC(N)C(=O)O)CC(N)C(=O)O (stereo in doubt; 4) [listing 2 of 2 here]
[33]
  Bacterial growth: Growth
[5]
  inhibition: 30%
[6]
  inhibition: 5%
[7]
  inhibition: 15%
